# High-throughput results deposited in PubChem by Sanford-Burnham Center for Chemical Genomics.
# Rev-erbA mod: modulators of Rev-erb alpha DNA binding, primary screen, biochemical, FITC-DNA, fluorescence polarization, uHTS; activity, % at 10 µM; Nuclear receptor subfamily 1 group D member 1 (Homo sapiens), P20393; 370,000 tested, 0.79% active; Rev-erbα–FITC-DNA binding, 90 min;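 active = activity above about 14%, limit read from the data; passing the limit was not always enough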;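 note: 0% = DMSO wells with 35 nM protein and 100% = DMSO wells with 750 nM protein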
# HNF4A DNA FP: change in binding of human HNF4A to DNA, primary screen, biochemical, fluorescence polarization, FITC-DNA. Hepatocyte nuclear factor 4-alpha (Homo sapiens), P41235. 360,000 tested, 0.3% active. activity change, % at 10 µM. 1 h; in the data active = activity change above about 30%, passing the limit was not always enough
# CSN deneddyl inh: inhibitors of CSN-mediated cullin deneddylation, primary screen, biochemical, fluorescence polarization, uHTS; Purified CSN, SCF-Nedd8-OG deneddylation; inhibition, % at 12.5 µM; 360,000 tested, 0.38% active; AID 651999, 2013;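 active = pattern-corrected inhibition above about 35%, with an unprinted fluorescence ratio check between 0.5 and 1.5, limit read from the data, passing the limit was not always enough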;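 note: 0% = enzyme with substrate and 100% = substrate without enzyme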
#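 Assay system: HEK293T-derived human Csn5 enzyme; quantity: 0.24 nM enzyme; medium: Tris/NaCl/DTT buffer, pH 7.5; also added: substrate SCFSkp2-Nedd8OG, 10 nM; doses: 12.5 µM compound; schedule: 90 min reaction at room temperature; signal: FP; read-out: % inhibition of substrate cleavage by Csn5; benchmarks: substrate-only high control, full reaction low control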
# aDG glyco act: activators of alpha-DG glycosylation, primary screen, uHTS, Pro5-aDG cells, AlphaScreen; alpha-DG glycosylation AlphaScreen (IIH6); 0% Pro5, 100% B10-LARGE cell signal; activation, % at 10 µM; 360,000 tested, 0.22% active;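 active = activation of at least 8% versus controls, or a plate z-score of at least 8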;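 note: Pro5 are CHO cells carrying HIG-tagged alpha-DG that lacks glycosylation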
# CSN deneddyl val: Csn5 deneddylation inhibitors, confirmation, biochemical, fluorescence polarization, single concentration, SCF-Nedd8OG substrate | shares compounds with CSN deneddyl inh | Csn5 deneddylation of SCF-Nedd8OG, 90 min | inhibition, % at 16.6 µM | 540 tested, 62% active; in the data active = inhibition above about 50%;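 note: 0% = DMSO with enzyme and 100% = no enzyme wells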
# MMP2 cntr CSN: MMP-2 protease inhibition counter-screen, confirmation, counter-screen for CSN deneddylation inhibitor project, biochemical, fluorescence, single concentration | shares compounds with CSN deneddyl inh | recombinant MMP-2, FRET substrate fluorescence, 60 min | inhibition, % at 16.6 µM | 540 tested, 33% active | AID 720655, 2013;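 active = corrected plate-normalized z-score of 5 or more, or -5 or less, or inhibition of 15% or more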;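 note: plate controls were DMSO wells with enzyme for no effect and buffer wells lacking MMP-2 for full effect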
# Target sequence (P08253 whole entry, looked up): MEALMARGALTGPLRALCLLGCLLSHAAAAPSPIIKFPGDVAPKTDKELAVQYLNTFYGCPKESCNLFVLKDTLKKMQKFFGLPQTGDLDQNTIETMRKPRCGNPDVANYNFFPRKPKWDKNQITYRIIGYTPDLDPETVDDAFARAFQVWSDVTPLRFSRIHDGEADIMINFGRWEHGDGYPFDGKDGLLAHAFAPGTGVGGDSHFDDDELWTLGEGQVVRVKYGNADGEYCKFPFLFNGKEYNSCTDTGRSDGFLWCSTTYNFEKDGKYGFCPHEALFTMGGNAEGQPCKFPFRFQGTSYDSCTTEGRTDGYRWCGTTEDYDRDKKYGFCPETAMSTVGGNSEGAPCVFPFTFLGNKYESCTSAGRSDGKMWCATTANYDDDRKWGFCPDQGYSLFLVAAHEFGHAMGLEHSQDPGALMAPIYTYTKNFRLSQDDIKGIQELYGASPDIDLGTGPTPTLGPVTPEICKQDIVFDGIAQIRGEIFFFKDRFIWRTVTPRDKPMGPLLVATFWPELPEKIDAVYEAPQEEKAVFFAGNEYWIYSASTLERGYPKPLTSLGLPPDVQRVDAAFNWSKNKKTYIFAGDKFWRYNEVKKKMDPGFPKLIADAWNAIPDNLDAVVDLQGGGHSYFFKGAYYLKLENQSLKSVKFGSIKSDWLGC
# Thrombin cntr: blocks bovine thrombin in a CSN deneddylation counter-screen; inhibition, % at 16.6 µM; 540 tested, 49% active; AID 720656; bovine thrombin cleavage of Ub4-pepOG, fluorescence polarization; shares compounds with CSN deneddyl inh;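 active = inhibition at or above a set limit, with a fluorescence interference ratio between 0.5 and a set maximum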
# * hit, by the source's call; / = no result shown; + = active, no number. In the library only some 1.5% were active in any assay of this set; here they are far more common.
SMILES,Rev-erbA mod,HNF4A DNA FP,CSN deneddyl inh,aDG glyco act,CSN deneddyl val,MMP2 cntr CSN,Thrombin cntr
Cc1cccn2c(=O)c3cc(C(=O)NC4CCCCC4)c(=N)n(Cc4ccccc4)c3nc12,6,11,-1,2,/,/,/
Cn1cccc1/C=C1\SC(=S)N(NC(=O)c2ccccc2O)C1=O,15,101*,55*,0,95*,6,48*
O=C(/C=C/Nc1ccc(Nc2ccccc2)cc1)c1cccs1,0,57*,37*,0,94*,7,-2
Cc1ccc(CSc2nnc(SCC(=O)N/N=C/c3c[nH]c4ccccc34)s2)cc1,-29,108*,61*,-1,67*,23*,1
CCc1nc2ccc(C(=O)NC3CCN(Cc4ccccc4)CC3)cn2c1N(C)Cc1cccs1,-3,4,6,2,/,/,/
COc1cc(/C=C(\C#N)C(=O)c2ccc(O)c(O)c2)cc(I)c1O,-8,110,+,0,19,-106*,57
COC(=O)C/C=C/[C@@H](C)[C@H](NC(=O)OCC(Cl)(Cl)Cl)c1ccc(-c2ccccc2)cc1,-4,/,/,/,/,/,/
COC1=CC(=Cc2c(N)n3nc(CC(=O)N4CCCCC4)sc3nc2=O)C=C(OC)C1=O,8,38*,78*,0,34,-11,74*
Cc1ccc(N=Cc2sc(O)c3ccccc23)cc1,9,77,40*,0,82*,-10,57*
CCCCn1c(=O)[nH]c(=O)c2c1nc(-c1ccc(OC(F)F)c(OC)c1)n2C,6,-2,1,0,/,/,/
CN(C)c1ccc(/C=C/C(=O)c2ccccc2O)cc1,2,27,70*,0,92*,-19,65*
COc1cc(/C=C2\SC(=Nc3ccc(Cl)c(C(=O)O)c3)NC2=O)c(Br)c(Br)c1O,11,76*,198*,0,29,-101*,-84
CCN(Cc1cn(Cc2ccc(C)cc2)nn1)S(=O)(=O)c1ccccc1Br,1,/,/,/,/,/,/
Cc1ccc2c(nc3s/c(=C\c4ccc(-c5ccccc5C(=O)O)o4)c(=O)n32)c1C,-3,83,102*,0,-27,-27,18
COc1cc(/C=C2\SC(=S)N(NC(=O)c3cccc(O)c3)C2=O)ccc1O,1,47*,50*,0,96*,-3,40*
CN(/N=C/c1ccc(-c2ccc([N+](=O)[O-])cc2)o1)c1ccccc1,9,48*,50*,0,92*,2,25*
C#CCNC(=O)C[C@H]1C(=O)N(CCc2ccc(Cl)cc2)C2=CCCC[C@@]21C(=O)OCC,-1,/,/,/,/,/,/
COc1ccc(N=C2NC(=O)/C(=C/C=C/c3ccccc3)S2)cc1,4,3,4,0,/,/,/
CCN(C(=O)CSc1nnc(-c2cccnc2)n1Cc1ccco1)c1ccccc1C,-7,/,/,/,/,/,/
COc1ccc([C@H]2OC(=O)C[C@H]2C(=O)N2CCN(c3ccccc3Cl)CC2)cc1OC,5,/,/,/,/,/,/
Cc1cccc(C)c1OCCOC(=O)c1n[nH]c2ccccc12,8,1,2,0,/,/,/
N=C1/C(=C\c2ccc(-c3cccc(C(=O)O)c3)o2)C(=O)N=C2SC=C(c3ccccc3)N12,-11,-6,64*,0,/,16*,29*
O=C(NC1CCCCN(Cc2cccc(Cl)c2)C1=O)c1ccc(-c2ccccc2)cc1 (stereo not drawn),0,/,/,/,/,/,/
C=CCOC(=O)c1cc(-c2ccc(/C=C3\C(=O)NC(=O)C(C#N)=C3C)o2)ccc1Cl,-4,-17,43*,0,18*,24*,7
CCCCNC(=O)NCCCN1CCN(c2ccc(F)cc2)CC1,2,/,/,/,/,/,/
SMILES,Rev-erbA mod,HNF4A DNA FP,CSN deneddyl inh,aDG glyco act,CSN deneddyl val,MMP2 cntr CSN,Thrombin cntr
Cc1nc(-n2[nH]c3c(c2=O)CCCC3)[nH]c(=O)c1Cc1ccccc1,-2,44*,52*,1,80*,-4,49*
COc1cc(/C=C2\SC(=S)N(NS(=O)(=O)c3ccc(C)cc3)C2=O)ccc1O,6,25,41*,0,63*,15*,68*
N#Cc1cccc(NC(=O)CSc2nnc(-c3n[nH]c4ccccc34)o2)c1,-5,-2,1,0,/,/,/
CC(=O)NC(Cc1ccc2c(c1)OCO2)C(=O)N1CCCC1 (stereo not drawn),-2,/,/,/,/,/,/
CCc1ccc2nc(SCC(=O)Nc3nnc(C)s3)c(C)cc2c1,19,-6,-6,0,/,/,/
O=C(O)c1ccc(NC(=S)NC(=O)c2ccc(-c3ccc(Br)cc3)o2)cc1,-4,-64,53*,0,67*,16*,16*
COC(=O)[C@]12C[C@H](CC(=O)N3CCCC3)C(=O)N(CCC3=CCCCC3)C1=C[C@H](C(C)C)O[C@@H]2C1CC1,-5,/,/,/,/,/,/
CN(C)CCCN(C(=O)c1ccc(S(=O)(=O)N2CCc3ccccc3C2)cc1)c1nc2ccc(F)cc2s1,2,57*,99*,0,-33,-1,-14
CCN(CC)CCOC(=O)c1ccc(N/C=C(/C#N)c2nc(-c3ccc4c(c3)OCO4)cs2)cc1,-11,292*,137*,0,-48,-5,11
COc1cc(/C=C2\SC(=S)N(NC(=O)c3ccncc3)C2=O)ccc1O,5,50*,39*,0,68*,12,38*
C[C@H](CCC(=O)N(c1ccccc1)c1ccccc1)CC1CCCCC1,7,/,/,/,/,/,/
Cc1ccccc1NC(=O)CN1C(=O)S/C(=C\c2ccc(-c3cc(C(=O)O)ccc3C)o2)C1=O,-1,6,71*,1,/,4,8
Brc1ccc(-c2nn3c(-c4ccco4)nnc3s2)o1,-12,-21,41*,0,95*,14,0
C[C@H]1[C@@H](NC(=O)Cc2ccsc2)CC[C@@]23CCCN2C(=O)CCC[C@@H]13,2,/,/,/,/,/,/
